{"data": "Experimental data pooled from the literature", "target": "Dual specificity tyrosine-phosphorylation-regulated kinase 1A (DYRK1A, Homo sapiens, UniProt Q13627)", "method": "competition with immobilised ligand", "note": "Compare with care: the assays were run in different laboratories."}
{"Structure (SMILES)": "COc1cnc(Nc2cccc(S(N)(=O)=O)c2)nc1N1CCN(c2ccccc2)CC1", "effect on": "binding", "concentration": "1 µM", "remaining binding [%]": 76}
{"Structure (SMILES)": "O=C(Nc1c[nH]nc1C(=O)NC1CCNCC1)c1cc(F)cc(F)c1", "effect on": "binding", "concentration": "1 µM", "remaining binding [%]": 19}
{"Structure (SMILES)": "COc1ncc2cc3ccccc3nc2c1C#N", "effect on": "cell-free assay", "concentration": "5 µM", "remaining binding [%]": 74}
{"Structure (SMILES)": "COC(=O)Nc1nc2ccc(C(=O)c3ccccc3)cc2[nH]1", "effect on": "cell-free assay", "concentration": "10 µM", "remaining binding [%]": 34}
{"Structure (SMILES)": "CCOCCn1cc(C(=O)Nc2ccc(-n3nc(-c4cccnc4)cc3C(F)(F)F)cn2)ccc1=O", "effect on": "cell-free assay", "concentration": "1 µM", "remaining binding [%]": 77}
{"Structure (SMILES)": "Nc1ncc2c(n1)-c1c([nH]c3ccc(C#CC4CC4)cc13)CCCC2", "effect on": "binding", "concentration": "1 µM", "remaining binding [%]": 100}
{"Structure (SMILES)": "C=CC(=O)N1CCC(C(=O)NCC(=O)N2CCN(c3nc(-c4cnc(N)nc4C(F)F)nc(N4CCOCC4)n3)CC2)CC1", "effect on": "binding", "concentration": "1 µM", "remaining binding [%]": 94}
{"Structure (SMILES)": "O=C(NCCCN1CCOCC1)c1ccc(Nc2ncc(Cl)c(-c3ccc(Cl)s3)n2)cc1", "effect on": "binding", "concentration": "1 µM", "remaining binding [%]": 0.5}
{"Structure (SMILES)": "Cc1noc([C@H]2C[C@@H](c3ccc(C(F)(F)F)cc3)CN(C(=O)N3CCS(=O)(=O)C3)C2)n1", "effect on": "cell-free assay", "concentration": "1 µM", "remaining binding [%]": 100}
{"Structure (SMILES)": "O=C(c1ccc(Nc2nccc(-c3cc4ccccc4s3)n2)cc1)N1CCC(N2CCCC2)CC1", "effect on": "binding", "concentration": "1 µM", "remaining binding [%]": 68}
{"Structure (SMILES)": "O=C(O)[C@H]1[C@H](Cn2nnc3ccccc3c2=O)CC[C@@H]1C(=O)c1ccc(OCCC2CCOCC2)cc1", "effect on": "cell-free assay", "concentration": "1 µM", "remaining binding [%]": 85}
{"Structure (SMILES)": "O=C(NCCCN1CCOCC1)c1ccc(Nc2nccc(-c3cc4ccccc4s3)n2)cc1", "effect on": "binding", "concentration": "1 µM", "remaining binding [%]": 41}
{"Structure (SMILES)": "O=C(NC[C@@H]1[C@H]2CN(C(=O)OCc3cc(C(F)(F)F)cc(C(F)(F)F)c3)C[C@@H]12)c1ccc2[nH]nnc2c1", "effect on": "cell-free assay", "concentration": "1 µM", "remaining binding [%]": 86}
{"Structure (SMILES)": "COc1cnc(Nc2cccc(S(N)(=O)=O)c2)nc1N1CCN(c2ccccc2)C(=O)C1", "effect on": "binding", "concentration": "1 µM", "remaining binding [%]": 91}
